Measured values as given in paper PMC7233370 (Journal of medicinal chemistry, 2020).
“Also recorded” adds a separate entry of the source. Each block holds one compound with its values, some of them ahead of it.

Key:
yGsy2p [1] = molecular target: T1, yGsy2p (Saccharomyces cerevisiae, UniProt P27472); assay: 14C-glucose incorporation assay, yGsy2p inhibition; type: biochemical; details: co-variation of UDPG and inhibitor
T1 sequence (P27472 1-705): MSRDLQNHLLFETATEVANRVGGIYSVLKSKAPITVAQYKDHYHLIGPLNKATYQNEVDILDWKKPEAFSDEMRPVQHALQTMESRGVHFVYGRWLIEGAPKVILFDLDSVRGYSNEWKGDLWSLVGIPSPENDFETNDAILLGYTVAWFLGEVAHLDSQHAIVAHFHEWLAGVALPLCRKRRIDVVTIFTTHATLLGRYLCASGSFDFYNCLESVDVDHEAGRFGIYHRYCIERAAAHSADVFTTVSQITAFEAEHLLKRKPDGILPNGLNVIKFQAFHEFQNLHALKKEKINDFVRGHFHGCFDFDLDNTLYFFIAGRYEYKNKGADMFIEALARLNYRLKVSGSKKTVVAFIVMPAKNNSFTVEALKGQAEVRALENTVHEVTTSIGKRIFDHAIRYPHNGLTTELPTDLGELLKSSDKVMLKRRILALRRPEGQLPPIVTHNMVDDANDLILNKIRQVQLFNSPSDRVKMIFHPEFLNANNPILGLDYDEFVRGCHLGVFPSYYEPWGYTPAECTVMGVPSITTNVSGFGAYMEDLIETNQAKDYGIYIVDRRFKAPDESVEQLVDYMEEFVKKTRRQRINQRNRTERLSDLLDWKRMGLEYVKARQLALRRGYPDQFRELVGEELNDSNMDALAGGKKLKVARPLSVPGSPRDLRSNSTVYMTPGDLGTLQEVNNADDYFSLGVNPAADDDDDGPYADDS

hGYS1Δ634S8,11N = molecular target: T2, hGYS1Δ634S8,11N (Homo sapiens, UniProt P13807, S11N/S8N); assay: 14C-glucose incorporation assay, hGYS1Δ634S8,11N inhibition; type: biochemical; details: read-out: inhibition of truncated hGYS1 (hGYS1Δ634S8,11N)
T2 sequence (P13807 1-634 S8N/S11N limits assumed): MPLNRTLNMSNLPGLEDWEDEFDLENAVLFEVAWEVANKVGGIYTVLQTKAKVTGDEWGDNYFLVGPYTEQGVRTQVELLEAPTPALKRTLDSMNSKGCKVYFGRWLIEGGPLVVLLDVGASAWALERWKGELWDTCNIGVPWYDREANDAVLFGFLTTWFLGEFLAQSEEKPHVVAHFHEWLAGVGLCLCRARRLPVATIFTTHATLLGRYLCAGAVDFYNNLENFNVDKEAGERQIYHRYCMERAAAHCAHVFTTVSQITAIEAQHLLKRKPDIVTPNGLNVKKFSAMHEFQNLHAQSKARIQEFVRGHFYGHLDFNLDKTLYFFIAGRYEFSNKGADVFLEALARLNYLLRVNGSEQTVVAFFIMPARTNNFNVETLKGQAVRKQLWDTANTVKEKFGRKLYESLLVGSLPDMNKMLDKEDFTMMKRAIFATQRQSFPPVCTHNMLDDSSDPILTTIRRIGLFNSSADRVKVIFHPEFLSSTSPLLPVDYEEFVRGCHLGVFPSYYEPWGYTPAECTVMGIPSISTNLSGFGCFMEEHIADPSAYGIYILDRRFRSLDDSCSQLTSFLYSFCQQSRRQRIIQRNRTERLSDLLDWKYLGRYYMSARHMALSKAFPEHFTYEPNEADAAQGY

[2] = molecular target: T3, GS activity in HEK293-PTG cell lysates (Homo sapiens, UniProt P13807); assay: GS activity in HEK293-PTG cell lysates, 14C-glucose incorporation; type: biochemical; details: 100 μM compound; 0.15 mg/mL lysate; 0.2 mM UDPG, 1 mM G6P
T3 sequence (P13807 1-737): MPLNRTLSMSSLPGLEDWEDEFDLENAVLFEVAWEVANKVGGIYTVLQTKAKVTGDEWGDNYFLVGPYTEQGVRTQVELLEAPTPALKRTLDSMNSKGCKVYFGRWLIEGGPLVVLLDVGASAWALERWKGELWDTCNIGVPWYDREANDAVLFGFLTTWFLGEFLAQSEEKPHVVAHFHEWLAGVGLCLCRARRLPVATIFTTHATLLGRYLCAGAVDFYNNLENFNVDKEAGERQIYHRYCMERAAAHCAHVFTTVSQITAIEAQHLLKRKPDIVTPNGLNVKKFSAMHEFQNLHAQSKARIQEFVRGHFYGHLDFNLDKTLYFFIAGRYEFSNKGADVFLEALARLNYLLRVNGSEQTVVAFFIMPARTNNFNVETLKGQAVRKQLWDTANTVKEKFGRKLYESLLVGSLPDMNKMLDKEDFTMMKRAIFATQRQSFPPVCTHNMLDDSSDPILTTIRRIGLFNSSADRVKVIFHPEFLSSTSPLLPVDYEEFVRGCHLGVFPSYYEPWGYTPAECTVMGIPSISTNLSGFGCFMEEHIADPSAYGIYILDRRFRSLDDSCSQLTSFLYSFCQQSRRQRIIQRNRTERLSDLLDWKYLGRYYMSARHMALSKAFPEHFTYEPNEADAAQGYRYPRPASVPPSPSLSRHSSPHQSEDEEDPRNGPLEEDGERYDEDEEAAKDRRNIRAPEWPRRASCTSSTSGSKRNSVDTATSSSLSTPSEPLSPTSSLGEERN
Procedure, shortened: (§1)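 HEK293 cells stably transfected with mouse PTG (hygromycin-selected mixed clones) were grown to confluence. Cells were lysed in EDTA/EGTA/NaF buffer with protease inhibitors, vanadate and Triton, freeze-scraped, sonicated, and the lysate diluted 10-fold. Assay: 50 mM Tris-HCl pH 7.8, 6.7 mg/ml glycogen, 0.2 mM UDPG, 1 mM G6P, 2% DMSO, test compound 100 µM. Read-out: 14C-glucose incorporation as % of DMSO control.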

[3] = molecular target: T4, GS activity in Rat-1 cell lysates (Rattus norvegicus, UniProt A2RRU1); assay: GS activity in Rat-1 cell lysates, 14C-glucose incorporation; type: biochemical; details: 100 μM compound; 0.75 mg/mL lysate; 0.2 mM UDPG, 1 mM G6P
T4 sequence (A2RRU1 1-738): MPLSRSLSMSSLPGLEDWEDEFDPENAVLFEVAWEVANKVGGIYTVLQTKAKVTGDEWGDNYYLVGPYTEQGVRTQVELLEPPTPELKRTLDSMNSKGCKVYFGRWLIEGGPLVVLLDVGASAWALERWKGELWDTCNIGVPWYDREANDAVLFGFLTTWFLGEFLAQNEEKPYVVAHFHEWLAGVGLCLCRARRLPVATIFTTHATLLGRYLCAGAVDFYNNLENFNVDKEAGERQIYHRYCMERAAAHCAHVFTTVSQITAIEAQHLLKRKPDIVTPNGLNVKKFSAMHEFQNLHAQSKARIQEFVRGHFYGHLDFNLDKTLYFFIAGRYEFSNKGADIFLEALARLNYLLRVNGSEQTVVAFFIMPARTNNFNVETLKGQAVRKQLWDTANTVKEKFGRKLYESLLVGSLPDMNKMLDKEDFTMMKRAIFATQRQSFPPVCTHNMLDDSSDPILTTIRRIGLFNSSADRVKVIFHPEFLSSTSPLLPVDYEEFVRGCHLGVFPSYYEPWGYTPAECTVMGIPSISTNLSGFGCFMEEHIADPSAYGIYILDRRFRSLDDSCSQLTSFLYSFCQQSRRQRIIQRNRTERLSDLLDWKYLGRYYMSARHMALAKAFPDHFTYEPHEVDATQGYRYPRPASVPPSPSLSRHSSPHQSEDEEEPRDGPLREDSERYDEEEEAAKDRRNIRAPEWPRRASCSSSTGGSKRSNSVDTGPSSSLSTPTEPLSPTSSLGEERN
Procedure, shortened: as §1, with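 “Rat-1 fibroblasts” for “HEK293 cells stably transfected with mouse PTG (hygromycin-selected mixed clones)”, “grown in DMEM/10% FBS” for “grown”, “2-fold.” for “10-fold.”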

wild-type hGYS1 = molecular target: T5, wild-type hGYS1 (Homo sapiens, UniProt P13807); assay: 14C-glucose incorporation assay, wild-type hGYS1 inhibition; type: biochemical; details: for improvement in potency toward hGYS1 relative to H23: ratio of IC50 values versus H23
T5 sequence (P13807 1-737): T3 sequence (P13807 1-737)

yGsy2p Y513L mutant = yGsy2p Y513L mutant (Saccharomyces cerevisiae, UniProt P27472, Y513L); assay: Inhibition of yGsy2p active-site mutant Y513L; type: biochemical; details: saturating G6P (7.2 mM)
yGsy2p [4] = molecular target: T1, yGsy2p; assay: Fluorescence polarization competitive displacement of tracer from yGsy2p; type: binding
Procedure, shortened: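 Fluorescein-labelled glucosamine-6-phosphate tracer at 20 nM final with 4.2 µM yeast Gsy2p in 15 mM Tris-HCl pH 7.8, 15 mM NaCl. Unlabelled G6P titrated from 0.68 µM to 40 mM. Incubated 10 min at 25°C, then polarization read (ex 485/em 535 nm, mP). EC50 of the displacement fit taken as Kd. Triplicate.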

hGYS1 [5] = molecular target: T6, hGYS1 (Homo sapiens, UniProt P13807); assay: Activation of hGYS1 by G6P or GlcN6P, 14C-glucose incorporation assay; type: biochemical
T6 sequence (P13807 1-737): T3 sequence (P13807 1-737)
Procedure, shortened: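 Full-length human GYS1 was expressed in insect cells. Radiochemical 14C-glucose incorporation assay run at varied G6P or GlcN6P. % activation was plotted against activator concentration and fitted to a hyperbolic binding equation to give AC50. Done in triplicate.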

yGsy2p [6] = molecular target: T1, yGsy2p; assay: Activation of yGsy2p by G6P, 14C-glucose incorporation assay; type: biochemical
Procedure, shortened: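 His-tagged yeast Gsy2p was expressed in E. coli BL21(DE3) and purified by Ni-NTA then Q-Sepharose. Radiochemical 14C-glucose incorporation assay run at varied G6P. % activation was fitted to a hyperbolic binding equation to give AC50. Done in triplicate.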

hGYS1 [7] = molecular target: T6, hGYS1; assay: Fluorescence polarization displacement of tracer from hGYS1; type: binding; details: FP assay with hGYS1
yGsy2p [8] = molecular target: T1, yGsy2p; assay: Fluorescence polarization saturation binding of tracer to yGsy2p
Procedure, shortened: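 Yeast Gsy2p titrated from 0 to 50 µM against 20 nM final fluorescein-labelled glucosamine-6-phosphate tracer in 15 mM Tris-HCl pH 7.8, 15 mM NaCl. Incubated 10 min at 25°C, then polarization read (ex 485/em 535 nm, mP). Saturation curve fitted to a hyperbolic equation for Kd. Triplicate.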

Sequence of yGsy2p Y513L mutant (P27472 whole entry Y513L): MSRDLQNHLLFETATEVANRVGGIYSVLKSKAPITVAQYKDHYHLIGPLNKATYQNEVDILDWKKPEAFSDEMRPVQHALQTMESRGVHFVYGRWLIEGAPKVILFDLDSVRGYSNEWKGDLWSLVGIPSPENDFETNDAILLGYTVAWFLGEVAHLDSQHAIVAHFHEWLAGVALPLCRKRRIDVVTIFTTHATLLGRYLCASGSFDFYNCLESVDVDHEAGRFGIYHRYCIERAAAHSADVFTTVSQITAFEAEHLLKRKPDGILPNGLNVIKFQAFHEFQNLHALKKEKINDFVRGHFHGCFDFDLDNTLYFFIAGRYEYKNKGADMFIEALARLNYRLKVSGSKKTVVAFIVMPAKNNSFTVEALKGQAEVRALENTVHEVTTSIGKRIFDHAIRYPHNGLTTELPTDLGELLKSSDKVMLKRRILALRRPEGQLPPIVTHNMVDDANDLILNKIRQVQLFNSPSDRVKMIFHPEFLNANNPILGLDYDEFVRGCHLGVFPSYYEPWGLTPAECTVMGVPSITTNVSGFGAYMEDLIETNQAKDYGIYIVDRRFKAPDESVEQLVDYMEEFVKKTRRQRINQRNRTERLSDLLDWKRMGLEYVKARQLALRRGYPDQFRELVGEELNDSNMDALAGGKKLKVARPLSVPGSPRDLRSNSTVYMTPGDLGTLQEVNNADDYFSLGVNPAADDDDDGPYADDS

mode of inhibition of yGsy2p with respect to varied UDPG (yGsy2p [1]): competitive
inhibition at 100 µM (hGYS1Δ634S8,11N): > 20%
reduction of synthase activity in HEK293-PTG cell lysate [2]: did not significantly inhibit
reduction of synthase activity in Rat-1 cell lysate [3]: did not significantly inhibit
SMILES: COc1cc(-c2c(-c3ccccc3)ncn2CCC2CCCN2C)ccc1O (racemic) [Compound H23, (rac)-2-methoxy-4-(1-(2-(1-methylpyrrolidin-2-yl)ethyl)-4-phenyl-1H-imidazol-5-yl)phenol]

improvement in potency toward hGYS1 relative to H23 (wild-type hGYS1): 16 fold
SMILES: Cc1[nH]nc(-c2ccc(O)c(O)c2O)c1-c1ccc(Cl)cc1 [Compound 11]

AC50 (hGYS1 [5]): 5900 ± 100 µM
SMILES: N[C@H]1C(O)O[C@H](COP(=O)(O)O)[C@@H](O)[C@@H]1O (stereo partly drawn) [GlcN6P, glucosamine-6-phosphate]

Kd (yGsy2p [8]): 7.6 ± 0.7 µM
SMILES: O=C(CSCCC(=O)N[C@@H]1[C@@H](O)[C@H](O)[C@@H](COP(=O)(O)O)O[C@H]1O)Nc1ccc(-c2c3ccc(=O)cc-3oc3cc(O)ccc23)c(C(=O)O)c1 [GlcN6P-fluorescein-5-Ex]

The remaining lines, values behind:

SMILES: O=C(O)CCc1ccc(-c2ccccc2)n1-c1ccc(O)cc1 [Compound 7]
improvement in potency toward hGYS1 relative to H23 (wild-type hGYS1): 2 fold
reduction of synthase activity in HEK293-PTG cell lysate [2]: did not significantly inhibit
reduction of synthase activity in Rat-1 cell lysate [3]: did not significantly inhibit

SMILES: Oc1ccc(-c2c(-c3ccc(O)c(O)c3O)n[nH]c2C(F)(F)F)cc1 [Compound 23, 4-(4-(4-hydroxyphenyl)-3-(trifluoromethyl)-1H-pyrazol-5-yl)pyrogallol]
improvement in potency toward hGYS1 relative to H23 (wild-type hGYS1): more than 300 fold
mode of inhibition for wild-type hGYS1 (wild-type hGYS1; versus UDPG): competitive
inhibition of Y513L mutant compared with wild-type yGsy2p (yGsy2p Y513L mutant): compromised; also recorded: decreased potency

SMILES: O=C[C@H](O)[C@@H](O)[C@H](O)[C@H](O)COP(=O)(O)O [Compound G6P, glucose-6-phosphate]
Kd (yGsy2p [4]): 70.9 ± 3.6 µM
AC50 (hGYS1 [5]): 1600 ± 100 µM
AC50 (yGsy2p [6]): 98.1 ± 3.1 µM
displacement of GlcN6P-coupled fluorophore or fluorophore alone from hGYS1 (hGYS1 [7]): unable to displace

SMILES: O=c1ccn([C@@H]2O[C@H](COP(=O)(O)OP(=O)(O)O)[C@@H](O)[C@H]2O)c(=O)[nH]1 [UDP, reference compound]
mode of inhibition of yGsy2p with respect to varied UDPG (yGsy2p [1]): competitive
